167 variants from the RNAGym collection of RNA variant scans (doi:10.1126/science.aae0568) can be followed below.

Sequences and labels used below:
B1: tRNA (parent)
chain: GUUCCGUUGGCGUAAUGGUAACGCGUCUCCCUCCUAAGGAGAAGACUGCGGGUUCGAGUCCCGUACGGAACG

Fewer inactive variants are shown than the library holds. Where only a bound is given, the exact number is not on record here.

In this data set the parent is B1. The data set can be described thus: yeast fitness relative to wild type (ratio to wild type); higher = fitter; tRNA-Arg(CCU), competitive growth, 37 C, YPD. The method in brief:
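Genotype frequency changes were the basis for Darwinian fitness relative to wild type. The frequencies came from 100-nucleotide paired-end sequencing of gene amplicons from the start population and each end population of pooled yeast strains with tRNA-Arg(CCU) gene variants at the native locus. Competition ran in YPD at 37°C for 24 hours in six replicates, genotypes needed ≥ 100 starting reads, and estimates < 0.5 were set to 0.5.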
G17C C22G C30U G41C C46U: the yeast fitness stood at 0.708.
Next, A14U U59A G67A: 0.578; A21U U26C C60U: at most 0.5; A14U A37U C61A A65U: at most 0.5.
On to C4U U7A A36U A65G, for which the yeast fitness was 0.535.
The result for C11U A15U C22U reads 0.507.
The result for G6A A40U U53A C61A A65U A69U reads 0.511.
The result for U13G U26G G52A reads at most 0.5; that for A14U U26A C66A, at most 0.5.
As to G9A A65C, the yeast fitness turned out to be 0.93.
Consider A43U C62G, for which the yeast fitness is 0.805.
The result for G25C C66U reads 0.972; that for C11G C34U C66U, at most 0.5.
Take G12A A21G C34U G67U: the yeast fitness is at most 0.5.
G10C A14C G58A: the yeast fitness was at most 0.5.
Next, A15C C27U A42C: at most 0.5; A21G U47A G68A: 0.685.
The result for C5G C27A reads 0.709.
The result for A14U C29U C55U A69G reads at most 0.5; that for U32A A70U, 0.857; that for A45C A70C, 1.05.
For U7A G38A A42U G51A U53G C60G, the yeast fitness is at most 0.5.
Next, C33G A43G U59A: at most 0.5; U59G C62U: 0.875; A20G G56C A70U: 0.859.
U2C C24A C49A: the yeast fitness is at most 0.5.
Next, C22U G41C: 0.698.
The result for C5U U13A C24U A45C reads 0.671; that for C4G U16A A36C, 0.579; that for G39A A42U C49A, at most 0.5.
Next, C5G G48C C49U U54G C55U C66A: 0.604.
As to C34G A42C, the yeast fitness was 0.573.
Next, A20G A37C G39A A65U A70C: at most 0.5; U13A G50C U59A: 0.594; U3A C27A C30G G39A: at most 0.5.
A42C C46G: the yeast fitness came to 0.753.
Next, U7G A14G C22U G38A C55A: 0.555; A36G C62U: 1.05.
Next, A15G C49G G63C: 0.594; A45U G50A: 1.01.
The result for G18C A20U U53C A69U reads at most 0.5.
Take U8C C31U: the yeast fitness worked out at 1.07.
The result for U28G C29A G41C A43U reads at most 0.5; that for C4G A65U, 0.793; that for A20C A40G A65G, 0.57.
The result for A43C A45U C49G C61U reads at most 0.5.
Consider C11G C62U A65U, for which the yeast fitness came out at 0.525.
Next, C27G C30U G39C A40U G44C U47A G48A: at most 0.5; G6A C34U G39C: at most 0.5; A20C C24A G56A C62U A70C: 0.588.
Next, U7A C11U C49A: 0.614; G18C U26C U28A A65U: at most 0.5.
G44C G63C G68A: the yeast fitness was at most 0.5.
Next, C22U G51C C61G A70C: 0.514; U13C G44C G58A G68A: 0.572; A14G G18C C29G U54C: at most 0.5.
Next, C24G C46U: 0.654; A20G C31U G41C A43C C60G: at most 0.5; A42U A45G: 0.918.
The result for C5A A20U G23A C66U reads at most 0.5; that for G18A C31G C34A U47C, at most 0.5; that for C4A U32A A57G A65U, at most 0.5.
Take A15G A21C U32C U64A: the yeast fitness is at most 0.5.
Next, C11G G17A C24U C29G: 0.6; C34U A40U C61G: at most 0.5; G23A C27U: 0.706.
The result for C49G A69C reads 0.766; that for C11G C30G C31G U32A C66U, 0.551.
Next, C30G G68C: 0.691; A37C A43C U59A A69G: at most 0.5; A37U A42U A65C: at most 0.5.
C22U G51C: the yeast fitness was found to be 0.512.
As to U7C G41A A42C G50C C62U, the yeast fitness is at most 0.5.
Next, A14U C22A A43G: at most 0.5; U16A A20U C24G C33G C61A: at most 0.5; U2G C11U G52C C55G A70G: at most 0.5.
Next, C11U A36U C60A: at most 0.5; U3A C31G G67U: 0.542.
The result for A57G A69U reads 0.943; that for C5U G18A G44C, 0.638.
For C4G G6A C11U G23A A43G, the yeast fitness is at most 0.5.
Next, C11U C29G C31U G58U A65G G67A: at most 0.5; G17C A43U: 0.589; U8C C27U A40G G44A C62A: at most 0.5.
The result for C4A G10A U54A reads at most 0.5.
Turning to G17A G58A, the yeast fitness was determined as 0.794.
Next, U28C A37C G56A U59C: at most 0.5; C5G A14G A36U G67A: at most 0.5; C27G U28A A43U: 0.582.
The result for C4G U16A U35A C61G reads 0.882; that for G12C G50A, 0.736.
Next, G67U A70G: 0.822; A14G A43C A45G G50A: at most 0.5.
For A21C C22G G38C G51C, the yeast fitness was at most 0.5.
The result for U7A A15G G23A reads 0.638; that for G9C C30U A69U, at most 0.5; that for U32C C46G U59C G63C G68C, at most 0.5.
Next, C5U U28C C46A C66G: 0.534; G18A U35C U47C G50C: at most 0.5.
C22G A36C: the yeast fitness was determined as 0.585.
Next, G25A C30G U59C C66A: at most 0.5; C11U U32C C33U C62U A65G: at most 0.5.
Take C5A G18A G52A C55G: the yeast fitness came to 0.526.
For the variant G12C C24U C46U C49G, the yeast fitness was at most 0.5.
Consider G17A A45U G52A, for which the yeast fitness is at most 0.5.
As to A45C C61U, the yeast fitness was determined as 0.992.
As to G6C C29A, the yeast fitness was 0.667.
For the variant C11A C27A C29A A42C U47A G52A U59C, the yeast fitness came out at 0.503.
The result for C31U G38C reads 0.845.
Next, G9A C24A C49A A57C: at most 0.5; U54G G63U: at most 0.5.
As to U3C A20U A69C, the yeast fitness is 0.749.
The result for A40C A45C reads 0.616; that for A15U U26A C31A, at most 0.5; that for A15C C31U G68C, at most 0.5.
C4A G10C C33U C46G U54A: the yeast fitness is at most 0.5.
The result for C11A U13C G23C U32G C34A reads at most 0.5; that for G23A A36U G39C A70C, at most 0.5; that for U3C U16C G44A A45U C60A, at most 0.5.
Next, C31A A43U G68U: 0.72; A14U G44A G58C: at most 0.5; U64C A69U: 1.07.
For the variant U7A G10C C27G U32A G56A A57U, the yeast fitness is at most 0.5.
For U16C C27U C29A A40G A43C G50U, the yeast fitness is at most 0.5.
Next, G6A A69C: 0.866; A37U G38C A65C: at most 0.5; C5U A20C C34A U64C: at most 0.5.
The result for U16A C34A A40U reads at most 0.5.
As to U8G C11U, the yeast fitness was 0.646.
In the case of C30A G51C C62G, the yeast fitness is at most 0.5.
Next, U16G G23C U35C G63A: at most 0.5; A40G A57U: 0.624.
The result for C4U C29A A36C A40U G51A G68C reads at most 0.5; that for G9C A14C A15U G23A C34A, at most 0.5; that for A15G A20C C24G, 0.626.
Consider G12A A40C C66U, for which the yeast fitness came out at 0.532.
With U2A C46A, the yeast fitness was found to be 1.03.
Next, C29G C46U C66U: 0.606; A37G G39A C46G U53C C62U A69C: at most 0.5; A43C A45G A69C: 0.643.
Next, U2G C27G G63A A65C G68C: 0.632; C34A A65U: 0.736.
The result for C22U A37G A45U G52A C62G A70U reads at most 0.5; that for U7G A37G C55G, at most 0.5.
With C29U C30A A65U, the yeast fitness was at most 0.5.
Next, A15U C33G G50U: 0.527; C4A C33A A40U: 0.522.
As for U32A G39A G63A, the yeast fitness was at most 0.5.
Next, A43G G58A A65C C66U: at most 0.5; C11A A20U C29U C33G: 0.578.
Next, C4A G6A U16C G38A G58C C66U: at most 0.5; C55U A70G: 0.705.
Next, C11A C24U C27A C62G: at most 0.5; G52A G58C: 0.801; A14G G17A A57C: at most 0.5.
As for A15G U32G U35C A43C, the yeast fitness amounted to 0.585.
With C5G A14U G18A A21U A42C G48C, the yeast fitness is at most 0.5.
Consider C24U C30A U35C U59C G63A, for which the yeast fitness was at most 0.5.
The result for U7A C62A A69G A70G reads at most 0.5; that for U3A G41C C55U, at most 0.5.
Next, U16C G25U U32C A69C: at most 0.5.
The result for A15G U35A A57G C62G reads at most 0.5.
For A21C C30G U54C C55G A70G, the yeast fitness was at most 0.5.
Next, C5U G9C G52C U54C A69C: at most 0.5; G41A C55G C66U: at most 0.5; C22G C27U C30U A37G A43U G67A: at most 0.5.
Next, G9C A21G A69U: 0.512.
